Measured values taken from ChEMBL document CHEMBL1641530, “Silanetriols as in vitro inhibitors for AChE” (Bioorg Med Chem Lett, 2011).
Activity calls are given as the source filed them. No cut-off for these calls is given here.

Tests used:
[1] = target: Acetylcholinesterase (Electrophorus electricus) (UniProt O42275); test: Inhibition of Electrophorus electricus AChE at 100 uM by Ellman's method relative to control
Outline: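 Modified colorimetric Ellman assay: AChE hydrolyses acetylthiocholine to thiocholine. Final compound concentration 100 µM, read after 15 min. […] Mean ± SEM of at least eight independent experiments.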

MRC5 = test: Cytotoxicity against human MRC5 after 45 hrs by XTT proliferation assay; type: functional, cell-based
Outline: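 Human fetal lung fibroblasts (MRC-5) treated with compound, then XTT added at 1, 15 and 41 h. Dehydrogenase cleavage of XTT to orange formazan ran for 4 h and was read photometrically at two wavelengths. Viability is given relative to solvent-only cells. For the 15 h figure, mean ± SEM of at least six independent experiments.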

Acetylcholinesterase = Acetylcholinesterase (Electrophorus electricus, UniProt O42275); test: Inhibition of Electrophorus electricus AChE by Ellman's method
Sequence of Acetylcholinesterase (O42275 whole entry): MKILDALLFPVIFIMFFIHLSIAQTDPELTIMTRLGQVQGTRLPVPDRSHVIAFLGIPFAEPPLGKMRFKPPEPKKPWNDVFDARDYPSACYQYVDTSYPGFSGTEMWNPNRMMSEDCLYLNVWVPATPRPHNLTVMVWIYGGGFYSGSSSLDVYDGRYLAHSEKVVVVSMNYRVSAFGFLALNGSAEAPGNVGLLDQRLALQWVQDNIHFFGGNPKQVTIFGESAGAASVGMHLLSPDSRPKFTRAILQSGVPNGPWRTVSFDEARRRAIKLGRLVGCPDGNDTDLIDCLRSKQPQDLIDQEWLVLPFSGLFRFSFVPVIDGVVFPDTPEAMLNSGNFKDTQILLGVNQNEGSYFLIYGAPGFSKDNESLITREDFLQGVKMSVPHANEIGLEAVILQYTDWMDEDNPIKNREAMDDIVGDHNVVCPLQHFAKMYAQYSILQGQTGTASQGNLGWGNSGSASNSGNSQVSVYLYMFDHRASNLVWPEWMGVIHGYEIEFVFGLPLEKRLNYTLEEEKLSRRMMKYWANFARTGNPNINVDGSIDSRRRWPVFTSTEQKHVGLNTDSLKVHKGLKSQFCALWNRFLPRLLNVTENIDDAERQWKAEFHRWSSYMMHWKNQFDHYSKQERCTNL
Outline: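 Ellman-type colorimetric assay with acetylthiocholine as substrate. Four concentrations between 30 and 300 µM were tested, inhibition taken as % of solvent control, and IC50 derived from the concentration–inhibition plot. Mean ± standard deviation of at least eight independent experiments.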

[2] = target: Acetylcholinesterase (Electrophorus electricus) (UniProt O42275); test: Irreversible inhibition of Electrophorus electricus AChE by Ellman's method
Outline: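 Reversibility was probed by following AChE inhibition over time in the modified Ellman assay (acetylthiocholine substrate). Activity is referred to solvent control. Mean ± SEM of at least eight independent experiments.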

Sequence of Acetylcholinesterase (Electrophorus electricus) (O42275 24-633 limits assumed): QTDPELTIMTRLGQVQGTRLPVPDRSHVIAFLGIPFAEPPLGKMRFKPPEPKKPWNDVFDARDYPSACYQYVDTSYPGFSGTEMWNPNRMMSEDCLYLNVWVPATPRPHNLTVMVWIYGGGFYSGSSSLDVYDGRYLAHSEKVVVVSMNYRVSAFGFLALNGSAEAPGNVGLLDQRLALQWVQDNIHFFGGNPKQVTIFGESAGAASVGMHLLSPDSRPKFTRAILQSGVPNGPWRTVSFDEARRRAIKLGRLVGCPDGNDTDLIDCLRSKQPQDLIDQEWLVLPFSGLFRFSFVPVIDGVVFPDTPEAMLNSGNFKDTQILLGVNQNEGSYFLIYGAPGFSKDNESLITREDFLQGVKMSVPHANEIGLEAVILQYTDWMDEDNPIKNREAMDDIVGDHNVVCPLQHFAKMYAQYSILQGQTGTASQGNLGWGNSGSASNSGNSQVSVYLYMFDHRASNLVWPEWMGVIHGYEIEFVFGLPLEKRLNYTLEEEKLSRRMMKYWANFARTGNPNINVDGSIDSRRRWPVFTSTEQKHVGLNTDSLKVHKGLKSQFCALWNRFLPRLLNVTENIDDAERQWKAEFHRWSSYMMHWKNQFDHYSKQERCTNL

SMILES	inhibition [1]	Activity (MRC5)	IC50 (Acetylcholinesterase)	inhibition [2]
O[Si](O)(O)C1CCCCC1 [CYCLOHEXYLSILANETRIOL]	45%	inactive	121 µM	inactive
Cc1cc(C)c(-c2cccc(-c3c(C)cc(C)cc3C)c2[Si](O)(O)O)c(C)c1	12%	inactive	–	inactive
CCC(C)(C)[Si](O)(O)O	10%	inactive	–	inactive
